Assay results from article PMC5003403 (Clinical breast cancer, 2012).

How the values were obtained:
[1] = format: in vivo; settings: human, plasma, oral, 25 mg
In short: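 Nine patients took oral 25 mg daily with food from day 1, adding intramuscular 250 mg fulvestrant from day 8 every 28 ± 5 days. Plasma was sampled over 24 h after the day-7 dose and again after about 120 ± 7 days of combination. Samples went into prechilled heparinised tubes on ice, spun at 1000–1200g for 10–15 min at 4°C and held at about −70°C. LC-MS/MS, LLOQ 0.1 ng/mL. Noncompartmental analysis: Cmax by inspection, AUC by linear trapezoid, t1/2 = 0.693/λz.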

[2] = tested on: serum IGFBP-3 (IGF-binding protein 3); assay: Serum IGFBP-3 levels; format: in vivo, human; settings: Day 7 (exemestane alone); mean ± SD; n 22
In short: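 Serum was taken at baseline, after 1 week of single-agent oral exemestane 25 mg daily (day 7), and at day 120 (±7). About 5 mL venous blood went into serum separator tubes, clotted for at least 30 min and was centrifuged at 3000 rpm for 10 min. Serum was frozen at −70°C until assay. Day differences were tested by repeated-measures ANOVA.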

[3] = tested on: serum IGF-1 (insulin-like growth factor 1); assay: Serum IGF-1 levels; format: in vivo, human; settings: Day 7 (exemestane alone); mean ± SD; n 23

For `C=C1C[C@@H]2[C@H](CC[C@]3(C)C(=O)CC[C@@H]23)[C@@]2(C)C=CC(=O)C=C12` [Exemestane], which AUC(0-t) [1] is on record?
Its AUC(0-t) is 61.7 ± 17.1 ng·h/mL.

And the Cmax [1]?
Its Cmax is 20.1 ± 7.7 ng/mL.

And the half-life [1]?
The half-life was 7.94 ± 1.32 h.

What about the IGFBP-3 serum level [2] of the same compound?
The IGFBP-3 serum level was 5273 ± 1372 ng/mL.

What about the IGF-1 serum level [3] of the same compound?
Its IGF-1 serum level is 141 ± 55.1 ng/mL.
